# Compound activity as filed in PubChem.
# Compounds with a hit are over-represented: about 1.8% of the library has one in this group of screens.
# M5 PAM – human M5 muscarinic receptor positive allosteric modulators, primary screen, CHO-K1 cells, Fluo-8 calcium fluorescence; 360,000 tested, 0.3% active; CHO-K1 hM5, ACh EC20 PAM; 0% = ACh EC20, 100% = ACh EC100; activation, % at 3 µM; Muscarinic acetylcholine receptor M5 (Homo sapiens), P08912;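 active means activation above the run cutoff, the mean activation of all test compounds plus 3 SD, cut at about 18% in these data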
# Target sequence (P08912 whole entry, looked up): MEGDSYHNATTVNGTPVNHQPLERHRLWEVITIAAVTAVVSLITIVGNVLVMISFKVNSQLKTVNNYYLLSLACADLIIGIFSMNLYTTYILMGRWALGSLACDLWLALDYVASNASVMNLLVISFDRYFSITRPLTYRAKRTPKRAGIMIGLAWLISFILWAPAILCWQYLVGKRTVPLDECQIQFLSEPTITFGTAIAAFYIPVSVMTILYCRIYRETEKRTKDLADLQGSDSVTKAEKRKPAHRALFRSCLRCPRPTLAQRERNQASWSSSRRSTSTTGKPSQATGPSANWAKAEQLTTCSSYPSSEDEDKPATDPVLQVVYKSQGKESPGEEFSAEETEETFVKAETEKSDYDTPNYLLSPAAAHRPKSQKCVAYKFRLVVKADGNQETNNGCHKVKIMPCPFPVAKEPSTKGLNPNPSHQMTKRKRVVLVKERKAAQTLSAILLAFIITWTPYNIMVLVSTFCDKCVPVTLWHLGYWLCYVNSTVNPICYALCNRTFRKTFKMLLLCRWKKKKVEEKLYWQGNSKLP
#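 Assay system: CHO-K1 hM5 cells / Incubation: Fluo-8 loading 80 min at 37 °C plus 30 min room temperature / Technique: Fluo-8 calcium dye fluorescence, kinetic read / Repeats: single replicate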
# M4 ag – human M4 muscarinic receptor agonists, primary screen, CHO-K1 cells, Fluo-8 calcium fluorescence. AID 624127, 2012. activation, % at 3 µM. 360,000 tested, 0.14% active. CHO-K1 hM4/Gqi5; vehicle 0%, full acetylcholine response 100%. Muscarinic acetylcholine receptor M4 (Homo sapiens), P08173;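 active means activation above the run mean over all test wells plus 3 SD, cut at about 32% in these data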;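 further: peak over basal fluorescence ratio per well then scaled between controls; 0% = DMSO wells and 100% = acetylcholine at EC100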
# CHRM4 antagonist – human M4 muscarinic receptor antagonists, primary screen, CHO cells, Fluo-8 calcium fluorescence | CHO-hM4 cells, ACh EC80 | 360,000 tested, 0.73% active | Muscarinic acetylcholine receptor M4 (Homo sapiens), P08173 | AID 624125, 2012 | inhibition, % at 3 µM;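 active means inhibition above its plate's cutoff, the mean inhibition of sample wells plus 3 SD, cut at about 27% in these data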;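 further: 0% = acetylcholine EC80 with DMSO and 100% = DMSO without agonist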
# CHRM5 antagonist – human M5 muscarinic receptor antagonists, primary screen, CHO cells, Fluo-8 calcium fluorescence | Muscarinic acetylcholine receptor M5 (Homo sapiens), P08912 | CHO-hM5 cells, ACh EC80 | inhibition, % at 3 µM | 360,000 tested, 0.59% active | AID 624040, 2012;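 active means inhibition above a per-plate cutoff, the mean of that plate's test compounds plus 3 SD, cut at about 27% in these data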;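 further: 0% = acetylcholine EC80 with DMSO and 100% = DMSO without agonist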
# CHRM4 PAM – human M4 muscarinic receptor positive allosteric modulators, primary screen, CHO-K1 cells, Fluo-8 calcium fluorescence. Muscarinic acetylcholine receptor M4 (Homo sapiens), P08173. CHO-K1 hM4/Gqi5, ACh EC20; 0% = ACh EC20, 100% = maximal ACh. activation, % at 3 µM. 360,000 tested, 0.4% active;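 active means activation above its plate's cutoff, the mean activation of sample wells plus 3 SD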
# M5 ag – human M5 muscarinic receptor agonists, primary screen, CHO-K1 cells, Fluo-8 calcium fluorescence; Muscarinic acetylcholine receptor M5 (Homo sapiens), P08912; CHO-K1 hM5 cells; 0% DMSO wells, 100% maximal acetylcholine response; activation, % at 3 µM; 360,000 tested, 0.19% active;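 active means activation above the run's mean over test compounds plus 3 SD, cut at about 23% in these data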;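 further: signal is peak over basal fluorescence ratio across the kinetic read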
# Active calls of the source: *.
SMILES,M5 PAM,M4 ag,CHRM4 antagonist,CHRM5 antagonist,CHRM4 PAM,M5 ag
CCN1CCN(c2ccc(NC(=O)c3ccccc3F)cc2Cl)CC1,-25.8,-0.1,16.4,11.9,-13.1,-17.7
O=C(CCc1nnc2n(Cc3ccc(F)cc3)c(=O)c3ccccc3n12)NCCCN1CCOCC1,-4.3,13.0,8.2,7.5,-1.4,-2.3
O=C1CCC/C(=N/NC(=O)c2sc3ccccc3c2Cl)C1,-11.3,22.5,20.8,17.2,-17.3,24.1*
C/C(=N\Nc1nc2ccccc2s1)c1cccs1,2.5,-0.7,-6.2,-3.5,-0.5,-1.3
Cc1cc(/C=C2/NC(=O)NC2=O)c(C)n1-c1ccccn1,0.8,0.7,-8.8,-12.5,5.8,-0.1
CCCCNC(=S)Nc1ccccc1Cc1ccccc1,22.9*,1.4,1.3,-6.3,-0.2,-4.8
CCC(C)CCN1C(N(C)C)=NC[C@@H]1C (some centres not stated),-9.2,1.5,39.1*,7.6,5.4,-5.8
Cc1ccc(C)c(CC(=O)N2CCCC(c3cc(C(=O)NCc4ccccc4)no3)C2)c1 (configuration not stated),-3.1,4.5,-13.6,0.9,3.1,-1.3
CN(CCOc1ccccc1)C(=O)CCc1c[nH]c2ccccc12,-3.8,2.0,-1.4,6.7,-2.2,0.7
CN1CCc2nc3ccc(Cl)cc3c(-c3ccccc3Cl)c2C1,-18.0,0.3,69.6*,65.7*,-16.8,-7.6
COC(=O)c1sc(C(C)(C)C)cc1CS(=O)(=O)c1ccccn1,21.8*,2.9,-14.6,-18.2,-3.6,8.9
O=C(NCC(=O)N(Cc1ccccc1)C(C(=O)NCC1CCCO1)c1ccccc1)c1ccco1 (configuration not stated),-9.7,18.7,-2.4,15.0,-11.2,3.2
CCCN(CC(=O)Nc1ccccc1C)C(=O)c1cccc(S(=O)(=O)N2CCc3ccccc3C2)c1,-16.2,21.7,23.2,28.1*,-14.8,6.7
Cc1ccc(-c2csc(C(O)c3ccc(F)cc3)n2)cc1C (configuration not stated),5.4,2.0,-8.6,-0.3,13.3,-0.2
CC(C)CNS(=O)(=O)c1ccc(CCC(=O)N2CCC(C(N)=O)CC2)cc1,-0.9,0.4,-3.4,9.8,0.3,-0.3
CC(C)(C)N(Cc1ccccc1)C(=O)c1ccc2c(c1)OCCO2,-17.4,2.5,29.1*,8.3,-17.4,-8.3
O=C(O)CC(NC(=O)CC(c1ccccc1)c1ccccc1)c1cccc([N+](=O)[O-])c1 (configuration not stated),-5.9,4.2,7.1,7.3,-2.4,-1.1
O=C(NCC1CCCO1)c1ccc(NC(=O)c2ccc([N+](=O)[O-])cc2)cc1 (configuration not stated),13.1,5.8,-9.2,-29.0,13.2*,13.9
COCCN(C(=O)CCC(=O)Nc1cc(C)on1)C(C(=O)NC1CCCC1)c1ccccc1F (configuration not stated),27.6*,-0.3,75.0*,17.5,-20.2,5.9
CCOc1ccc(NC(=O)CSc2nnc(Cc3csc(C)n3)o2)cc1,0.9,0.5,-4.5,-0.3,0.2,1.0
CSCCC(NC(=O)c1ccco1)C(=O)N(C)CC(=O)Nc1c(Cl)cccc1Cl (configuration not stated),13.1,2.0,0.5,-3.2,15.0,3.6
CCCCOC(=O)Nc1ccc2c(C)cc(=O)oc2c1,-4.6,0.1,-9.6,0.2,29.6*,-2.8
Nc1c(C(=O)N2CCOCC2)sc2nc3c(cc12)CCC3,0.1,1.6,35.3*,-4.7,14.9,-0.4
Cc1ccc([N+](=O)[O-])cc1S(=O)(=O)NCCc1c(C)[nH]c2c(C)cccc12,-5.6,4.3,27.9*,19.4,-6.1,1.9
COc1ccccc1CNc1nc(NCc2ccccc2SC)c2sccc2n1,-14.0,12.8,32.3*,30.3*,-9.4,1.6
SMILES,M5 PAM,M4 ag,CHRM4 antagonist,CHRM5 antagonist,CHRM4 PAM,M5 ag
Cn1c(Br)nc2c1c(=O)n(CC(O)COc1ccccc1)c(=O)n2C (configuration not stated),-7.7,34.3*,1.5,3.4,-4.3,0.5
CC(=O)c1c(C)nc2ccc([N+](=O)[O-])cc2c1-c1ccccc1,5.5,2.0,-26.9,-2.1,13.8*,-8.0
COc1cc(CC(=O)NCC2CCCCC2)cc(OC)c1OC,-0.9,1.4,-0.8,-1.5,1.7,1.0
COc1ccccc1CNC(=O)C1Cc2cc(S(=O)(=O)N3CCCC3)ccc2N1C(C)=O (configuration not stated),3.1,2.1,7.0,12.0,5.9,-2.2
O=C(Nc1ccc(S(=O)(=O)N2CCc3ccccc3C2)cc1)C1CCCO1 (configuration not stated),-2.6,8.3,-0.2,5.7,0.8,5.1
CSc1nc2ccccc2n1Cc1c(Cl)cccc1Cl,20.9*,0.6,-1.6,9.9,-12.2,-12.4
CC1CN(S(=O)(=O)c2cccc(C(=O)NCc3ccccn3)c2)CC(C)O1 (configuration not stated),-2.9,1.7,0.2,-1.1,-1.7,0.9
CCCn1c(SCC(=O)Nc2ccc(OCC)cc2)nnc1C(C)C,18.6*,0.9,7.9,-3.9,-2.3,-2.6
CCN(CC)c1ccc(/C=C(/C#N)C(=O)NCc2ccccc2)o1,-18.3,13.3,8.4,9.5,-11.4,29.8*
COc1ccc(Cc2nnc(SCC(=O)Nc3ccc(C)cc3)n(N)c2=O)cc1,-33.3,3.9,-12.4,101.1*,4.6,-10.3
CC(C)NC(=O)C(=O)Nc1cc2c3c(c1)C(C)C(=O)N3CCC2 (configuration not stated),2.7,1.0,5.1,-0.6,4.9,0.4
OC[C@H]1O[C@@H](c2nc(-c3ccc4[nH]ccc4c3)no2)[C@H](O)[C@@H](O)[C@H]1O,3.4,0.6,-3.6,-1.8,16.3*,-0.6
